Measured values from ChEMBL document CHEMBL3351585, “Design, synthesis and biological evaluation of novel peptides with anti-cancer and drug resistance-reversing activities” (Eur J Med Chem, 2015).
Each block holds one molecule with its values, some of them ahead of it. Active and inactive are the calls of the source. No cut-off for these calls is given here.

Assays:
[1] = Increase in adriamycin uptake in human MCF7/ADR cells at 1 uM after 2.5 hrs by fluorescence microscopy; assay type: ADME, cell-based; settings: nci/adr-res
In short: (§1)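 2 × 10^5 MCF-7/ADM or K562/ADM cells were co-incubated 2.5 h with ADM plus peptide, or with verapamil as comparator. Cells were washed with cold PBS and ADM fluorescence was imaged by fluorescence microscopy.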

[2] = Toxicity in rabbit erythrocytes assessed as induction of hemolysis at 160 uM incubated for 1 hr by microplate reader assay; assay type: cell-based, Oryctolagus cuniculus; settings: erythrocyte
In short: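 Rabbit red blood cells in PBS were mixed 1:1 by volume with peptide solution and incubated 1 h at 37 °C, then spun at 1000 g for 5 min. Hemoglobin in the supernatant was read at 540 nm. PBS defined 0% hemolysis and 0.1% Triton X-100 defined 100%.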

[3] = Retention time of the compound by UPLC method; assay type: physicochemical
MCF7 [4] = assay: Antimigratory activity in human MCF7 cells assessed as inhibition of cell migration at 1 uM incubated for 48 hrs by wound healing assay; assay type: functional, cell-based
In short: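 MCF-7 cells were seeded at 2 × 10^5/well and grown 24 h to 90% confluence. A cell-free gap was scratched, and cells migrated in serum-free medium with peptide for 48 h. Wound closure was photographed at 0 h and 48 h.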

MCF7 [5] = assay: Induction of cytochrome c release in human MCF7 cells at 8 uM incubated for 2 hrs by ELISA method (reference value: 364.2 +/- 20.5 ng); assay type: functional
MCF7 [6] = assay: Induction of cell membrane morphology changes in human MCF7 cells at 8 uM incubated for 30 mins by scanning electron microscopy; assay type: functional, cell-based
In short: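 MCF-7 cells were grown 24 h on coverslips at 1 × 10^5/well and exposed to peptide for 30 min. Cells were gently PBS-washed, fixed in 2.5% glutaraldehyde, and examined by scanning electron microscopy.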

[7] = Cytotoxicity against human GES-1 cells after 48 hrs by MTT assay; assay type: cell-based; settings: GES1, 48 h
In short: (§2)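 Cells grown in RPMI1640 with 10% heat-inactivated FBS and 1% penicillin-streptomycin at 37 °C, 5% CO2. Log-phase cells were seeded at 5 × 10^3/well 24 h before treatment, exposed to a range of peptide concentrations for 48 h, then given MTT for 4 h. Formazan was dissolved in DMSO and A490 read. Survival was computed relative to untreated wells, and IC50 taken from the survival curve.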

MCF7 [8] = assay: Induction of cytochrome c release in cytoplasm of human MCF7 cells at 8 uM incubated for 2 hrs by ELISA method (reference value: 44.1 +/- 2.7 ng); assay type: functional
[9] = Drug uptake in cytosol of human MCF7 cells at 8 uM incubated for 5 mins or 30 mins by fluorescein isothiocyanate labeling based fluorescence microscopy; assay type: ADME, cell-based
In short: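 MCF-7 cells were plated at 1 × 10^5/well and grown 24 h, then exposed to FITC-labeled peptides for 5 min or 30 min. Cells were washed three times with cold PBS, and intracellular fluorescence was imaged by fluorescence microscopy.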

[10] = Increase in adriamycin uptake in human MCF7/ADR cells at 1 uM after 2.5 hrs by fluorescence spectrophotometry; assay type: ADME, cell-based; settings: nci/adr-res
In short: (§3)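 2 × 10^5 MCF-7/ADM or K562/ADM cells were co-incubated 2.5 h with ADM plus peptide, or with verapamil as comparator. After washing in cold PBS, cells were lysed in 0.75 M HCl/0.2% Triton X-100 in isopropanol. Lysate ADM fluorescence was measured by spectrofluorometry at ex 460/em 610 nm.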

K562/Adr [11] = assay: Potentiation of adriamycin-induced cytotoxicity against human K562/ADR cells at 1 uM after 48 hrs by MTT assay; assay type: functional, cell-based
In short: (§4)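 ADM-resistant MCF-7/ADM or K562/ADM cells, grown in RPMI1640 with 10% FBS at 37 °C and 5% CO2, were seeded at 1 × 10^4 per well and held 24 h. Fixed peptide was added, followed by graded ADM concentrations, for 48 h. MTT was then given for 4 h at 37 °C, formazan dissolved in DMSO and absorbance read at 570 nm. Verapamil served as positive control.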

[12] = Increase in adriamycin uptake in human K562/ADR cells at 1 uM after 2.5 hrs by fluorescence spectrophotometry; assay type: ADME, cell-based; in short: as §3
MCF7 [13] = assay: Induction of cell membrane alteration in human MCF7 cells at 8 uM incubated for 30 mins by acridine orange/ethidium bromide double staining method; assay type: functional, cell-based
In short: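 MCF-7 cells were plated at 1 × 10^5/well and grown 24 h, then given peptide for 30 min. Cells were washed twice with PBS and stained 10 min in the dark with cold PBS containing acridine orange and ethidium bromide. Excess dye was washed off, then cells were imaged by fluorescence microscopy. Red EB staining marks membrane-compromised cells.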

MCF7 [14] = assay: Induction of cytochrome c release in extracellular region of human MCF7 cells at 8 uM incubated for 2 hrs by ELISA method (reference value: 15.7 +/- 0.77 ng); assay type: functional
MCF7 [15] = assay: Antimigratory activity in human MCF7 cells assessed as inhibition of cell migration at 1 uM incubated for 48 hrs by transwell migration assay; assay type: functional, cell-based
In short: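 Transwell chambers with a porous membrane separating upper and lower compartments. 4 × 10^4 MCF-7 cells were placed in the upper chamber in peptide-containing medium and incubated 48 h. Cells that reached the lower membrane surface were counted.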

MCF7 [16] = assay: Anticancer activity against human MCF7 cells after 48 hrs by MTT assay; assay type: functional, cell-based; settings: MCF7, 48 h; in short: as §2
[17] = Anticancer activity against human MCF7/ADR cells after 48 hrs by MTT assay; assay type: functional, cell-based; settings: NCI/ADR-RES; in short: as §2
[18] = Increase in adriamycin uptake in human K562/ADR cells at 1 uM after 2.5 hrs by fluorescence microscopy; assay type: ADME, cell-based; in short: as §1
K562 = assay: Anticancer activity against human K562 cells after 48 hrs by MTT assay; assay type: functional, cell-based; settings: K562, 48 h; in short: as §2
NCI/ADR-RES [19] = assay: Potentiation of adriamycin-induced cytotoxicity against human MCF7/ADR cells at 1 uM after 48 hrs by MTT assay; assay type: functional, cell-based; in short: as §4
MCF7 [20] = assay: Induction of mitochondrial membrane potential depolarization in human MCF7 cells at 8 uM incubated for 2 hrs by JC1 staining; assay type: functional, cell-based
In short: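 MCF-7 cells plated at 1 × 10^5 per well, grown 24 h, then exposed to peptide for 2 h. Mitochondrial membrane potential was assessed with a JC-1 mitochondrial membrane potential kit. Green (monomer) and red (J-aggregate) fluorescence were imaged, with merged orange taken as normal potential.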

[21] = Anticancer activity against human K562/ADR cells after 48 hrs by MTT assay; assay type: functional, cell-based; in short: as §2
MCF7 [22] = assay: Induction of cytochrome c release in mitochondria of human MCF7 cells at 8 uM incubated for 2 hrs by ELISA method (reference value: 347.8 +/- 14.5 ng); assay type: functional
NCI/ADR-RES [23] = assay: Potentiation of adriamycin-induced cytotoxicity against human MCF7/ADR cells at 10 uM after 48 hrs by MTT assay; assay type: functional, cell-based; in short: as §4
[24] = Increase in adriamycin uptake in human K562/ADR cells at 10 uM after 2.5 hrs by fluorescence microscopy; assay type: ADME, cell-based; in short: as §1
[25] = Increase in adriamycin uptake in human MCF7/ADR cells at 10 uM after 2.5 hrs by fluorescence spectrophotometry; assay type: ADME, cell-based; settings: nci/adr-res; in short: as §3
K562/Adr [26] = assay: Potentiation of adriamycin-induced cytotoxicity against human K562/ADR cells at 10 uM after 48 hrs by MTT assay; assay type: functional, cell-based; in short: as §4
[27] = Increase in adriamycin uptake in human MCF7/ADR cells at 10 uM after 2.5 hrs by fluorescence microscopy; assay type: ADME, cell-based; settings: nci/adr-res; in short: as §1
[28] = Increase in adriamycin uptake in human K562/ADR cells at 10 uM after 2.5 hrs by fluorescence spectrophotometry; assay type: ADME, cell-based; in short: as §3

Activity [1]: Active
Retention_time [3]: 3.22 min
Drug uptake [9]: Active
Activity [10]: Active
Activity [12]: Active
IC50 (MCF7 [16]): 8.3 µM
Activity [18]: Active
IC50 (K562): 5.5 µM
Molecule: H-VKRFKKFFRKLKKKV-NH2
Activity [2]: Non-toxic
inhibition (MCF7 [4]): Active
Activity (MCF7 [5]): 359.1 ng
Activity (MCF7 [6]): Active
IC50 [7]: 123 µM
Activity (MCF7 [8]): 59.6 ng
Activity (K562/Adr [11]): Active
Activity (MCF7 [13]): Active
Activity (MCF7 [14]): 15 ng
inhibition (MCF7 [15]): Active
IC50 [17]: 8.6 µM
Activity (NCI/ADR-RES [19]): Active
Activity (MCF7 [20]): Active
IC50 [21]: 5.5 µM
Activity (MCF7 [22]): 303.2 ng

Activity [24]: Active
Activity [25]: Active
Activity [27]: Active
Activity [28]: Active
Molecule: COc1ccc(CCN(C)CCCC(C#N)(c2ccc(OC)c(OC)c2)C(C)C)cc1OC (centres undefined) [VERAPAMIL]
Activity (NCI/ADR-RES [23]): Active
Activity (K562/Adr [26]): Active
